Assay results published in ChEMBL document CHEMBL3352043, “Discovery of small-molecule inhibitors selectively targeting the DNA-binding domain of the human androgen receptor” (J Med Chem, 2014).
Activity calls are given as the source filed them. The calls are words filed in the database; no cut-off is given here.

Legend:
[1] = target: T1, Androgen receptor (Homo sapiens) (UniProt P10275); assay: Binding affinity to biotinylated androgen receptor LBD (unknown origin) expressed in Escherichia coli BL21 by biolayer interferometry assay
T1 sequence (whole entry): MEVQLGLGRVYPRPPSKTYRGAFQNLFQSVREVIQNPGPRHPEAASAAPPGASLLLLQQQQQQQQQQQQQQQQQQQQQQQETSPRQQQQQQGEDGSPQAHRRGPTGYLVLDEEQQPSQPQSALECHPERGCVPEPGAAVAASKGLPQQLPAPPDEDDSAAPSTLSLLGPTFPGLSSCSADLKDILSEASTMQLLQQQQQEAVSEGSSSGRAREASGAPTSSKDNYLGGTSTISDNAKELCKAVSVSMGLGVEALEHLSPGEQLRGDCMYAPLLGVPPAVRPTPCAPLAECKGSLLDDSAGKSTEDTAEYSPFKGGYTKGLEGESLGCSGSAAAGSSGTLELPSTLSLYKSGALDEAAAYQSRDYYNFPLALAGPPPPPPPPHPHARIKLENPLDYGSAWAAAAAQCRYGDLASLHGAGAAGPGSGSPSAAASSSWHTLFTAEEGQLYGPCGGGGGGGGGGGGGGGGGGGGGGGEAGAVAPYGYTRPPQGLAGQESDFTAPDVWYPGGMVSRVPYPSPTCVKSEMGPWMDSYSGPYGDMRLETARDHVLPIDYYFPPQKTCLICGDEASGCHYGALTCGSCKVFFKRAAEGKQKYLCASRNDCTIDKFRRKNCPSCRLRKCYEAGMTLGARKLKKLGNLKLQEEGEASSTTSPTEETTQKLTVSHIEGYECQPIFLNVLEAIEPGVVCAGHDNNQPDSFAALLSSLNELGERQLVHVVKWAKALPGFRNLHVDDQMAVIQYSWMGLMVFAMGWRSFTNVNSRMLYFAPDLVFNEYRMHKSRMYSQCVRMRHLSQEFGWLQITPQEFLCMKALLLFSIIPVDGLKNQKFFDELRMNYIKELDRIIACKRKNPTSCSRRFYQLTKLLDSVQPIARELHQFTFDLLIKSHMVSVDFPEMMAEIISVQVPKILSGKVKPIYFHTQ

[2] = target: T2, Glucocorticoid receptor (Homo sapiens) (UniProt P04150); assay: Inhibition of glucocorticoid receptor (unknown origin) transcriptional activity at […]
T2 sequence (whole entry): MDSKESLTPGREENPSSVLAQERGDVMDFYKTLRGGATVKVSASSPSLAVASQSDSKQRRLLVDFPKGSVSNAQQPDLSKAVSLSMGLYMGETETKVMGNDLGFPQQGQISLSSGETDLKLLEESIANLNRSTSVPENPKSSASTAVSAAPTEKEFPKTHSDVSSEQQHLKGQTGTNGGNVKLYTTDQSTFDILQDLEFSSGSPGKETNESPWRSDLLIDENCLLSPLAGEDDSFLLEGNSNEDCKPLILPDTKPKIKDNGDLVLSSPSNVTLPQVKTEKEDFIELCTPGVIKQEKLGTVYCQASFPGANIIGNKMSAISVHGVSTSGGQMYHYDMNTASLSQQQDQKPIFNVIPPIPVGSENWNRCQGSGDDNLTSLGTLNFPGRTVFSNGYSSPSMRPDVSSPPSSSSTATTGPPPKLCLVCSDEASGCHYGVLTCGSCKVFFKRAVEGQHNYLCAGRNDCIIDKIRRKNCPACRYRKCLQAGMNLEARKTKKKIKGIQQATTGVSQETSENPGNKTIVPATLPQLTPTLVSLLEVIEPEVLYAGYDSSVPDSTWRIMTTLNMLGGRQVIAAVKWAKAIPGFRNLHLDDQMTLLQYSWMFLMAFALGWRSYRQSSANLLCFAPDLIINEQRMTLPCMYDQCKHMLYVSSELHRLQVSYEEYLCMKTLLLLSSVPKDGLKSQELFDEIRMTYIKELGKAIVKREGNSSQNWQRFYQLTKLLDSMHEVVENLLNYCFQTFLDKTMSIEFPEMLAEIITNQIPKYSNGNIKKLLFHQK
In short: (§1)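 PC3 cells were starved 5 days in RPMI 1640 with 5% charcoal-stripped serum. They were cotransfected with GR or PR plasmid plus 50 ng ARR3tk-luciferase, and 48 h later treated with compound for 24 h. Stimulation was 1 nM dexamethasone (GR) or progesterone (PR). Luciferase luminescence was read from cell lysates.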

[3] = target: T3, Progesterone receptor (Homo sapiens) (UniProt P06401); assay: Inhibition of progesterone receptor (unknown origin) transcriptional activity at […]; in short: as §1
T3 sequence (whole entry): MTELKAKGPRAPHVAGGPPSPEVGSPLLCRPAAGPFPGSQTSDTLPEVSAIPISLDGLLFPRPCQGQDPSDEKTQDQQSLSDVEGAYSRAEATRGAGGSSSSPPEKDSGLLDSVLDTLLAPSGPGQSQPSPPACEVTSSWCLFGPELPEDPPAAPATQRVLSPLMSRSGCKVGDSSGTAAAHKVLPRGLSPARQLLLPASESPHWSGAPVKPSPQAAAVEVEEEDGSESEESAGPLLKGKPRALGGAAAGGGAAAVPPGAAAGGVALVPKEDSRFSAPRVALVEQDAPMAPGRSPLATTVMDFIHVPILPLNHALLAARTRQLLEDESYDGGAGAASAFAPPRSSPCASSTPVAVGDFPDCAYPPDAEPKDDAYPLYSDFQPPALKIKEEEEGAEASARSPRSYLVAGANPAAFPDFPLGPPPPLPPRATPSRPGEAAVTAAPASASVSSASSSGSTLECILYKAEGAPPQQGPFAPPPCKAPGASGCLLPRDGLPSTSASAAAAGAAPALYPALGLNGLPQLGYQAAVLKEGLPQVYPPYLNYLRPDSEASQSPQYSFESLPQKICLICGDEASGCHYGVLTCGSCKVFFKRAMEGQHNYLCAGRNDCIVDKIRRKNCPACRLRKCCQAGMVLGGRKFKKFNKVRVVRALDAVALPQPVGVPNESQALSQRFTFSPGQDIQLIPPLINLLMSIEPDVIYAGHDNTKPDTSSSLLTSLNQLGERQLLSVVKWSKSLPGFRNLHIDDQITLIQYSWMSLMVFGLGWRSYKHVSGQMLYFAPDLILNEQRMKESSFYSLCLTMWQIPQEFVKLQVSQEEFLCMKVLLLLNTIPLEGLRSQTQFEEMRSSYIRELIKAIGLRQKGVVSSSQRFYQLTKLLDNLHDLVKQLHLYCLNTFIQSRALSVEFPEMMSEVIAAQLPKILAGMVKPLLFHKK

[4] = target: T4, Androgen receptor (Homo sapiens, UniProt P10275); assay: Inhibition of androgen receptor transcriptional activity in human LNCaP cells after 3 days by eGFP assay; assay type: cell-based
T4 sequence (P10275 whole entry): T1 sequence (whole entry)

Row | Activity [1] | inhibition [2] | inhibition [3] | IC50 [4] [nM] | inhibition [1] | Compound
1 | inactive | inactive | inactive | 120 | – | Brc1ncn(-c2csc(N3CCOCC3)n2)c1Br
2 | – | inactive | inactive | 330 | inactive | c1ccc(-c2csc(N3CCOCC3)n2)cc1
